Assays:
Heart [1] = test: Drug uptake in Sprague-Dawley rat heart at 25 to 35 uCi, iv after 30 mins postinjection by […]; format: ADME, organism-based; details: in vivo, 0.5 h
How it was run: (§1)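 Mature male Sprague-Dawley rats (250–400 g) under 2–3% isoflurane got 25–35 μCi tracer in 100–150 μL saline via tail vein. Groups of at least 4 were euthanized at 5 min, 30 min, 1 h or 2 h. Brain was dissected into regions, and tissues were weighed and gamma counted against an injectate standard. Values are %ID/g, mean ± SD.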

Blood [2] = test: Drug uptake in Sprague-Dawley rat blood at 25 to 35 uCi, iv after 1 hr postinjection by […]; format: ADME, organism-based; details: in vivo; how it was run: as §1
Heart [3] = test: Drug uptake in Sprague-Dawley rat heart at 25 to 35 uCi, iv after 2 hrs postinjection by […]; format: ADME, organism-based; details: in vivo; how it was run: as §1
[4] = Drug uptake in Sprague-Dawley rat fat at 25 to 35 uCi, iv after 30 mins postinjection by […]; format: ADME, organism-based, Adipose tissue; details: in vivo, 0.5 h; how it was run: as §1
[5] = Drug uptake in Sprague-Dawley rat fat at 25 to 35 uCi, iv after 2 hrs postinjection by […]; format: ADME, organism-based, Adipose tissue; details: in vivo; how it was run: as §1
Bone [6] = test: Drug uptake in Sprague-Dawley rat bone at 25 to 35 uCi, iv after 1 hr postinjection by […]; format: ADME, organism-based, Bone element; details: in vivo; how it was run: as §1
Liver [7] = test: Drug uptake in Sprague-Dawley rat liver at 25 to 35 uCi, iv after 1 hr postinjection by […]; format: ADME, organism-based; details: in vivo; how it was run: as §1
Heart [8] = test: Drug uptake in Sprague-Dawley rat heart at 25 to 35 uCi, iv after 1 hr postinjection by […]; format: ADME, organism-based; details: in vivo; how it was run: as §1
Liver [9] = test: Drug uptake in Sprague-Dawley rat liver at 25 to 35 uCi, iv after 2 hrs postinjection by […]; format: ADME, organism-based; details: in vivo; how it was run: as §1
Lung [10] = test: Drug uptake in Sprague-Dawley rat lung at 25 to 35 uCi, iv after 1 hr postinjection by […]; format: ADME, organism-based; details: in vivo; how it was run: as §1
Kidney [11] = test: Drug uptake in Sprague-Dawley rat kidney at 25 to 35 uCi, iv after 5 mins postinjection by […]; format: ADME, organism-based; details: in vivo; how it was run: as §1
Kidney [12] = test: Drug uptake in Sprague-Dawley rat kidney at 25 to 35 uCi, iv after 2 hrs postinjection by […]; format: ADME, organism-based; details: in vivo; how it was run: as §1
Kidney [13] = test: Drug uptake in Sprague-Dawley rat kidney at 25 to 35 uCi, iv after 1 hr postinjection by […]; format: ADME, organism-based; details: in vivo; how it was run: as §1
Muscle tissue [14] = test: Drug uptake in Sprague-Dawley rat muscle at 25 to 35 uCi, iv after 2 hrs postinjection by […]; format: ADME, organism-based; details: in vivo; how it was run: as §1
Bone [15] = test: Drug uptake in Sprague-Dawley rat bone at 25 to 35 uCi, iv after 2 hrs postinjection by […]; format: ADME, organism-based, Bone element; details: in vivo; how it was run: as §1
Kidney [16] = test: Drug uptake in Sprague-Dawley rat kidney at 25 to 35 uCi, iv after 30 mins postinjection by […]; format: ADME, organism-based; details: in vivo, 0.5 h; how it was run: as §1
Muscle tissue [17] = test: Drug uptake in Sprague-Dawley rat muscle at 25 to 35 uCi, iv after 1 hr postinjection by […]; format: ADME, organism-based; details: in vivo; how it was run: as §1
Brain [18] = test: Drug uptake in Sprague-Dawley rat brain at 25 to 35 uCi, iv after 1 hr postinjection by […]; format: ADME, organism-based; details: in vivo; how it was run: as §1
Brain [19] = test: Drug uptake in Sprague-Dawley rat brain at 25 to 35 uCi, iv after 5 mins postinjection by […]; format: ADME, organism-based; details: in vivo; how it was run: as §1
[20] = Drug uptake in Sprague-Dawley rat fat at 25 to 35 uCi, iv after 1 hr postinjection by […]; format: ADME, organism-based, Adipose tissue; details: in vivo; how it was run: as §1
Blood [21] = test: Drug uptake in Sprague-Dawley rat blood at 25 to 35 uCi, iv after 5 mins postinjection by […]; format: ADME, organism-based; details: in vivo; how it was run: as §1
Brain [22] = test: Drug uptake in Sprague-Dawley rat brain at 25 to 35 uCi, iv after 30 mins postinjection by […]; format: ADME, organism-based; details: in vivo, 0.5 h; how it was run: as §1
Brain [23] = test: Drug uptake in Sprague-Dawley rat brain at 25 to 35 uCi, iv after 2 hrs postinjection by […]; format: ADME, organism-based; details: in vivo; how it was run: as §1
Liver [24] = test: Drug uptake in Sprague-Dawley rat liver at 25 to 35 uCi, iv after 5 mins postinjection by […]; format: ADME, organism-based; details: in vivo; how it was run: as §1
Muscle tissue [25] = test: Drug uptake in Sprague-Dawley rat muscle at 25 to 35 uCi, iv after 30 mins postinjection by […]; format: ADME, organism-based; details: in vivo, 0.5 h; how it was run: as §1
Liver [26] = test: Drug uptake in Sprague-Dawley rat liver at 25 to 35 uCi, iv after 30 mins postinjection by […]; format: ADME, organism-based; details: in vivo, 0.5 h; how it was run: as §1
Bone [27] = test: Drug uptake in Sprague-Dawley rat bone at 25 to 35 uCi, iv after 30 mins postinjection by […]; format: ADME, organism-based, Bone element; details: in vivo, 0.5 h; how it was run: as §1
Heart [28] = test: Drug uptake in Sprague-Dawley rat heart at 25 to 35 uCi, iv after 5 mins postinjection by […]; format: ADME, organism-based; details: in vivo; how it was run: as §1
Blood [29] = test: Drug uptake in Sprague-Dawley rat blood at 25 to 35 uCi, iv after 30 mins postinjection by […]; format: ADME, organism-based; details: in vivo, 0.5 h; how it was run: as §1
Lung [30] = test: Drug uptake in Sprague-Dawley rat lung at 25 to 35 uCi, iv after 2 hrs postinjection by […]; format: ADME, organism-based; details: in vivo; how it was run: as §1
Bone [31] = test: Drug uptake in Sprague-Dawley rat bone at 25 to 35 uCi, iv after 5 mins postinjection by […]; format: ADME, organism-based, Bone element; details: in vivo; how it was run: as §1
Lung [32] = test: Drug uptake in Sprague-Dawley rat lung at 25 to 35 uCi, iv after 5 mins postinjection by […]; format: ADME, organism-based; details: in vivo; how it was run: as §1
[33] = Drug uptake in Sprague-Dawley rat fat at 25 to 35 uCi, iv after 5 mins postinjection by […]; format: ADME, organism-based, Adipose tissue; details: in vivo; how it was run: as §1
Lung [34] = test: Drug uptake in Sprague-Dawley rat lung at 25 to 35 uCi, iv after 30 mins postinjection by […]; format: ADME, organism-based; details: in vivo, 0.5 h; how it was run: as §1
Muscle tissue [35] = test: Drug uptake in Sprague-Dawley rat muscle at 25 to 35 uCi, iv after 5 mins postinjection by […]; format: ADME, organism-based; details: in vivo; how it was run: as §1
Blood [36] = test: Drug uptake in Sprague-Dawley rat blood at 25 to 35 uCi, iv after 2 hrs postinjection by […]; format: ADME, organism-based; details: in vivo; how it was run: as §1
Cerebellum = test: Drug uptake in Sprague-Dawley rat brain cerebellum at 25 to 35 uCi, iv after 5 mins postinjection by […]; format: ADME, organism-based; details: in vivo; how it was run: as §1
Striatum = test: Drug uptake in Sprague-Dawley rat brain striatum at 25 to 35 uCi, iv after 5 mins postinjection by […]; format: ADME, organism-based; details: in vivo; how it was run: as §1
Hippocampus = test: Drug uptake in Sprague-Dawley rat brain hippocampus at 25 to 35 uCi, iv after 5 mins postinjection by […]; format: ADME, organism-based; details: in vivo; how it was run: as §1
Cortex = test: Drug uptake in Sprague-Dawley rat brain cortex at 25 to 35 uCi, iv after 5 mins postinjection by […]; format: ADME, organism-based; details: in vivo; how it was run: as §1

SMILES	Drug uptake (Heart [1]) [% ID/g]	Drug uptake (Blood [2]) [% ID/g]	Drug uptake (Heart [3]) [% ID/g]	Drug uptake [4] [% ID/g]	Drug uptake [5] [% ID/g]	Drug uptake (Bone [6]) [% ID/g]	Drug uptake (Liver [7]) [% ID/g]	Drug uptake (Heart [8]) [% ID/g]	Drug uptake (Liver [9]) [% ID/g]	Drug uptake (Lung [10]) [% ID/g]	Drug uptake (Kidney [11]) [% ID/g]	Drug uptake (Kidney [12]) [% ID/g]	Drug uptake (Kidney [13]) [% ID/g]	Drug uptake (Muscle tissue [14]) [% ID/g]	Drug uptake (Bone [15]) [% ID/g]	Drug uptake (Kidney [16]) [% ID/g]	Drug uptake (Muscle tissue [17]) [% ID/g]	Drug uptake (Brain [18]) [% ID/g]	Drug uptake (Brain [19]) [% ID/g]	Drug uptake [20] [% ID/g]	other results
O=C(c1ccc([18F])cc1)C1CCN([C@@H]2Cc3ccccc3C[C@H]2O)CC1 (racemic)	0.141	0.043	0.056	0.177	0.173	0.623	1.402	0.094	1.188	0.346	1.644	0.853	0.99	0.047	0.739	1.042	0.076	0.095	0.606	0.196	Drug uptake (Blood [21]): 0.122 % ID/g; Drug uptake (Brain [22]): 0.153 % ID/g; Drug uptake (Brain [23]): 0.059 % ID/g; Drug uptake (Liver [24]): 1.939 % ID/g; Drug uptake (Muscle tissue [25]): 0.071 % ID/g; Drug uptake (Liver [26]): 1.504 % ID/g; Drug uptake (Bone [27]): 0.445 % ID/g; Drug uptake (Heart [28]): 0.328 % ID/g; Drug uptake (Blood [29]): 0.071 % ID/g; Drug uptake (Lung [30]): 0.223 % ID/g; Drug uptake (Bone [31]): 0.307 % ID/g; Drug uptake (Lung [32]): 1.389 % ID/g; Drug uptake [33]: 0.088 % ID/g; Drug uptake (Lung [34]): 0.553 % ID/g; Drug uptake (Muscle tissue [35]): 0.079 % ID/g
O=C(c1ccc([18F])cc1)C1CCN([C@@H]2Cc3ccccc3C[C@H]2O)CC1 (stereo in doubt; (+))	0.094	0.048	0.031	0.108	0.15	0.399	0.814	0.051	0.692	0.188	0.791	0.194	0.291	0.022	0.532	0.416	0.034	0.041	0.35	0.154	Drug uptake (Blood [36]): 0.027 % ID/g; Drug uptake (Blood [21]): 0.136 % ID/g; Drug uptake (Brain [22]): 0.071 % ID/g; Drug uptake (Brain [23]): 0.022 % ID/g; Drug uptake (Liver [24]): 1.849 % ID/g; Drug uptake (Muscle tissue [25]): 0.051 % ID/g; Drug uptake (Liver [26]): 1.239 % ID/g; Drug uptake (Bone [27]): 0.277 % ID/g; Drug uptake (Heart [28]): 0.194 % ID/g; Drug uptake (Blood [29]): 0.087 % ID/g; Drug uptake (Lung [30]): 0.112 % ID/g; Drug uptake (Bone [31]): 0.187 % ID/g; Drug uptake (Lung [32]): 0.904 % ID/g; Drug uptake [33]: 0.052 % ID/g; Drug uptake (Lung [34]): 0.332 % ID/g; Drug uptake (Muscle tissue [35]): 0.047 % ID/g
O=C(c1ccc([18F])cc1)C1CCN([C@@H]2Cc3ccccc3C[C@H]2O)CC1 (stereo in doubt; (-))	0.109	0.029	0.047	0.207	0.249	0.148	2.214	0.066	1.791	0.327	2.018	1.339	1.298	0.035	0.138	1.896	0.056	0.124	0.823	0.241	Drug uptake (Cerebellum): 0.743 % ID/g; Drug uptake (Striatum): 0.911 % ID/g; Drug uptake (Hippocampus): 0.837 % ID/g; Drug uptake (Cortex): 0.911 % ID/g; Drug uptake (Blood [36]): 0.02 % ID/g; Drug uptake (Blood [21]): 0.073 % ID/g; Drug uptake (Brain [22]): 0.226 % ID/g; Drug uptake (Brain [23]): 0.095 % ID/g; Drug uptake (Liver [24]): 1.506 % ID/g; Drug uptake (Muscle tissue [25]): 0.08 % ID/g; Drug uptake (Liver [26]): 1.769 % ID/g; Drug uptake (Bone [27]): 0.157 % ID/g; Drug uptake (Heart [28]): 0.321 % ID/g; Drug uptake (Blood [29]): 0.037 % ID/g; Drug uptake (Lung [30]): 0.199 % ID/g; Drug uptake (Bone [31]): 0.334 % ID/g; Drug uptake (Lung [32]): 1.577 % ID/g; Drug uptake [33]: 0.132 % ID/g; Drug uptake (Lung [34]): 0.481 % ID/g; Drug uptake (Muscle tissue [35]): 0.091 % ID/g

Source: ChEMBL document CHEMBL1140914, “Synthesis and in vitro and in vivo evaluation of 18F-labeled positron emission tomography (PET) ligands for imaging the vesicular acetylcholine transporter” (J Med Chem, 2009)
